As a reminder, the pIC50 is the negative decadic logarithm of the IC50, by convention in mol/L. A lower pIC50 goes with a large IC50.

The record followed here is ChEMBL document CHEMBL1131460, “2-substituted (2SR)-2-amino-2-((1SR,2SR)-2-carboxycycloprop-1-yl)glycines as potent and selective antagonists of group II metabotropic glutamate receptors. 2. Effects of aromatic substitution, pharmacological characterization, and bioavailability” (J Med Chem, 1998).

pIC50: −log10 of the molar value. Where only a bound is given, the exact number is not on record here.

Assay [1] in a line: Binding affinity for Group II Metabotropic glutamate receptor was measured using [3H]glutamate in rat forebrain membranes. It counts as cell membranes, Membrane. The method in brief:
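ACPD-sensitive [³H]glutamate binding to group II mGluRs in rat forebrain membranes, reported as IC50. Most values are single-point determinations; others are averages of two or three determinations. Values in parentheses are percent radioligand displacement at 1 μM.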

The target of assay [2] is T1, Metabotropic glutamate receptor 3 (Homo sapiens, UniProt Q14832). The assay is described as follows: Compound was tested its ability to block 1S,3R-ACPD-induced inhibition of forskolin stimulated cyclic-AMP in RGT cells transfected with human Metabotropic glutamate receptor 3; Agonist. It counts as functional, cell-based. The method in brief:
(§1)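 RGT cells transfected with human mGluR2 or mGluR3 were used. Forskolin-stimulated cyclic AMP was inhibited by (1S,3R)-ACPD, and compounds were tested for antagonism of this inhibition, giving IC50.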

Assay [3] addresses T2, Metabotropic glutamate receptor 2 (Homo sapiens, UniProt Q14416). The assay is described as follows: Compound was tested its ability to block 1S,3R-ACPD-induced inhibition of forskolin stimulated cyclic-AMP in RGT cells transfected with human Metabotropic glutamate receptor 2; Agonist. In kind it is functional, cell-based. A digest of the protocol:
as §1

In assay [4] the target is T1, Metabotropic glutamate receptor 3. The assay is described as follows: Effect on 1S,3R-ACPD-induced inhibition of forskolin stimulated cyclic-AMP in RGT cells expressing human Metabotropic glutamate receptor 3. It counts as functional, cell-based.
For assay [5], the target named is T2, Metabotropic glutamate receptor 2. Description: Effect on 1S,3R-ACPD-induced inhibition of forskolin stimulated cyclic-AMP in RGT cells expressing human Metabotropic glutamate receptor 2. It counts as functional, cell-based.

T1 sequence (Q14832 whole entry): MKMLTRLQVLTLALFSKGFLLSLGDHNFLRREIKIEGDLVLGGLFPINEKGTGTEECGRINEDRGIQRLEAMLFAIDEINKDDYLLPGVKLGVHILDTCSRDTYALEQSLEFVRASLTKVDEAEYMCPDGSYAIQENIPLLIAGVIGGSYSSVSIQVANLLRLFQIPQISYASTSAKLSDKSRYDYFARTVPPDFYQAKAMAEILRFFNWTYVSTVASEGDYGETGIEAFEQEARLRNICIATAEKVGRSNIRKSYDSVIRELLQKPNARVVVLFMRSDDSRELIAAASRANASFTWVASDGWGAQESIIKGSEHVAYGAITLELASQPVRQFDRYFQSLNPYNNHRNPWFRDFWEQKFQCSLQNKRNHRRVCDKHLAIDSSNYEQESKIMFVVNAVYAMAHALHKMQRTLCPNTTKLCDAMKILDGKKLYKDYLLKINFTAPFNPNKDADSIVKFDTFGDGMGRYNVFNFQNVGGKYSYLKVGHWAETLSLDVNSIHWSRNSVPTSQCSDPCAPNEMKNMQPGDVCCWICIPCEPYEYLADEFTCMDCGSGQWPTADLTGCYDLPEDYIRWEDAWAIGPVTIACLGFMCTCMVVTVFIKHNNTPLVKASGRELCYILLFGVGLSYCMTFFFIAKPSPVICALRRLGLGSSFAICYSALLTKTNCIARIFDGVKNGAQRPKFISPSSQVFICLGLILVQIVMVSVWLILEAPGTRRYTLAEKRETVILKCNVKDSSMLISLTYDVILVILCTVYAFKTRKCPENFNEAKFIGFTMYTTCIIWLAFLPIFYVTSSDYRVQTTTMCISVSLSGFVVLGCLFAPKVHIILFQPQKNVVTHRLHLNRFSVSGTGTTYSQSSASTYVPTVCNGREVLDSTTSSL
T2 sequence (Q14416 whole entry): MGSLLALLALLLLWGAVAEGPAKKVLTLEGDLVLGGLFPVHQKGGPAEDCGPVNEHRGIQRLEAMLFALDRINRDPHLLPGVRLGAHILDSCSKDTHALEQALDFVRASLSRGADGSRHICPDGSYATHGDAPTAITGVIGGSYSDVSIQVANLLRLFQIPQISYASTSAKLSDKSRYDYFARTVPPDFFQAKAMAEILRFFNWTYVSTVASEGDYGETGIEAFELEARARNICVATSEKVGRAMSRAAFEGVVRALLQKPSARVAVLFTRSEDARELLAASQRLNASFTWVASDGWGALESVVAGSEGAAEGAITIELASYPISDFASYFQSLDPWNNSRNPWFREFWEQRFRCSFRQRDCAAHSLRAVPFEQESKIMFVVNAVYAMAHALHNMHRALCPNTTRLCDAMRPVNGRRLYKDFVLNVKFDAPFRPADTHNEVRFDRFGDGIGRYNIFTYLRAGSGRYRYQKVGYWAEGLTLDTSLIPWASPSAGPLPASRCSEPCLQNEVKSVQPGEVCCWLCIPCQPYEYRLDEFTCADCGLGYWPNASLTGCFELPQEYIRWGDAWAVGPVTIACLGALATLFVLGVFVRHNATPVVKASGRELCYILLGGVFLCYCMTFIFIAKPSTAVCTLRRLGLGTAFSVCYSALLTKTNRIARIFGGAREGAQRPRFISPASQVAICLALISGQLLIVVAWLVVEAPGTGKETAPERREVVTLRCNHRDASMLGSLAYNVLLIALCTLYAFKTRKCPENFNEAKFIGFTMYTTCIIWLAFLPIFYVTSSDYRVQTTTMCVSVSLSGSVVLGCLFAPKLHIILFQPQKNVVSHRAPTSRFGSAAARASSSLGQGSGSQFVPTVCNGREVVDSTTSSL

Consider `COc1ccccc1CC[C@](N)(C(=O)O)C1C[C@@H]1C(=O)O` (some centres undefined), for which, in assay [1], the pIC50 is 6.77. In the case of `NC(CC(c1ccccc1)c1ccccc1)(C(=O)O)[C@@H]1C[C@H]1C(=O)O` (single isomer, unassigned), in assay [1] (Membrane), the Displacement is 0%.

In the case of `N[C@@H](C(=O)O)C1C[C@@H]1C(=O)O` (some centres undefined), the pIC50 in assay [1] is 6.33. Further, the IC50 result in assay [2] and in assay [3] was “Agonist” each time. `N[C@@](CCc1cccc(Oc2ccccc2)c1)(C(=O)O)C1C[C@@H]1C(=O)O` (some centres undefined) gave a pIC50 in assay [1] of 6.66. The same measure, in the same setting: the result for `N[C@@](CCc1ccc(Cl)cc1Cl)(C(=O)O)C1C[C@@H]1C(=O)O` (some centres undefined) reads 6.66; that for `CSc1cccc(CC[C@](N)(C(=O)O)C2C[C@@H]2C(=O)O)c1` (some centres undefined), 6.39. Still for that read-out and setting: the figure for `N[C@@](CCc1cccc(F)c1F)(C(=O)O)C1C[C@@H]1C(=O)O` (some centres undefined) is 6.89; for `CC(C)(C)c1cccc(CC[C@](N)(C(=O)O)C2C[C@@H]2C(=O)O)c1` (some centres undefined) it is under 5.00; for `COc1cc(CC[C@](N)(C(=O)O)C2C[C@@H]2C(=O)O)cc(OC)c1` (some centres undefined) it is 6.96. Still for that read-out and setting: the figure for `N[C@@](CCc1c(Cl)cccc1Cl)(C(=O)O)C1C[C@@H]1C(=O)O` (some centres undefined) is 6.15; for `N[C@@](CCc1cccc(Br)c1)(C(=O)O)C1C[C@@H]1C(=O)O` (some centres undefined) it is 7.16.

The molecule `N[C@@](CCc1ccccc1Oc1ccccc1)(C(=O)O)C1C[C@@H]1C(=O)O` (some centres undefined) had a pIC50 in assay [1] of 6.44. The same measure, in the same setting: the figure for `N[C@@](CC(c1ccccc1)c1ccccc1)(C(=O)O)[C@H]1C[C@@H]1C(=O)O` is 5.70.

As to `N[C@](CC1c2ccccc2Oc2ccccc21)(C(=O)O)C1C[C@H]1C(=O)O` (stereo in doubt; 174), the pIC50 in assay [1] was 5.38. Same read-out and setting: the result for `N[C@@](CCc1ccccc1Cl)(C(=O)O)C1C[C@@H]1C(=O)O` (some centres undefined) reads 6.59.

For `COc1cccc(CC[C@](N)(C(=O)O)C2C[C@@H]2C(=O)O)c1` (some centres undefined), the pIC50 in assay [1] is 7.03; in assay [4], 6.80; in assay [5], 6.37.

In assay [1], `N[C@@](CCc1ccc(F)cc1F)(C(=O)O)C1C[C@@H]1C(=O)O` (some centres undefined) showed a pIC50 of 7.20.

Regarding `N[C@@](CCc1c(F)c(F)c(F)c(F)c1F)(C(=O)O)C1C[C@@H]1C(=O)O` (some centres undefined), the pIC50 in assay [1] was 6.43. `N[C@@](CCc1ccc(O)cc1)(C(=O)O)C1C[C@@H]1C(=O)O` (some centres undefined) showed a pIC50 in assay [1] of 6.52. Still for that read-out and setting: the figure for `N[C@@](CCc1ccccc1F)(C(=O)O)C1C[C@@H]1C(=O)O` (some centres undefined) is 6.51; for `N[C@](CC1c2ccccc2Oc2ccccc21)(C(=O)O)C1C[C@H]1C(=O)O` (stereo in doubt; 173) it is 6.07. As for `N[C@@](CCc1cccc(Cl)c1)(C(=O)O)C1C[C@@H]1C(=O)O` (some centres undefined), the pIC50 was 7.00 in assay [1], 6.74 in assay [4] and 6.74 in assay [5].

In turn, `N[C@@](CCc1cccc(C2CCCC2)c1)(C(=O)O)C1C[C@@H]1C(=O)O` (some centres undefined) showed a pIC50 in assay [1] of under 5.00. As to `N[C@@](CCc1cccc(O)c1)(C(=O)O)C1C[C@@H]1C(=O)O` (some centres undefined), the pIC50 in assay [1] is 6.82; in assay [4] it was 6.59; in assay [5], 6.00.

On to `Nc1cccc(CC[C@](N)(C(=O)O)C2C[C@@H]2C(=O)O)c1` (some centres undefined), for which the pIC50 in assay [4] is 6.70; in assay [5], 5.51. `N[C@@](CCc1ccccc1O)(C(=O)O)C1C[C@@H]1C(=O)O` (some centres undefined) had a pIC50 in assay [1] of 6.66. Still for that read-out and setting: the figure for `N[C@@](CCc1ccc(-c2ccccc2)cc1)(C(=O)O)C1C[C@@H]1C(=O)O` (some centres undefined) is 5.82. Regarding `N[C@@](CC1c2ccccc2Oc2ccccc21)(C(=O)O)[C@H]1C[C@@H]1C(=O)O`, the pIC50 in assay [1] was 6.28. Same read-out and setting: the result for `Cc1ccc(CC[C@](N)(C(=O)O)C2C[C@@H]2C(=O)O)cc1` (some centres undefined) reads 6.23. `N[C@@](CCc1ccccc1C(F)(F)F)(C(=O)O)C1C[C@@H]1C(=O)O` (some centres undefined) showed a pIC50 in assay [1] of 6.32. In the case of `COc1cccc(CC[C@](N)(C(=O)O)C2C[C@@H]2C(=O)O)c1OC` (some centres undefined), the pIC50 in assay [1] was 5.31. Still for that read-out and setting: the figure for `COc1ccc(OC)c(CC[C@](N)(C(=O)O)C2C[C@@H]2C(=O)O)c1` (some centres undefined) is 6.77. Regarding `NC(CCc1cccc(C(=O)O)c1)(C(=O)O)[C@H]1C[C@@H]1C(=O)O` (some centres undefined), the pIC50 in assay [1] was 7.11; in assay [4], 7.10; in assay [5] it was 5.74. In assay [1], `N[C@@](CCc1ccc(Cl)c(Cl)c1)(C(=O)O)C1C[C@@H]1C(=O)O` (some centres undefined) had a pIC50 of 7.17. On the same count and under the same terms, the result for `N[C@@](CCc1cc(F)ccc1F)(C(=O)O)C1C[C@@H]1C(=O)O` (some centres undefined) reads 6.54; that for `Cc1ccccc1CC[C@](N)(C(=O)O)C1C[C@@H]1C(=O)O` (some centres undefined), 6.24. Still for that read-out and setting: the result for `N[C@@](CCc1cc(Cl)cc(Cl)c1)(C(=O)O)C1C[C@@H]1C(=O)O` (some centres undefined) reads 7.54. Regarding `CS(=O)(=O)c1cccc(CC[C@](N)(C(=O)O)C2C[C@@H]2C(=O)O)c1` (some centres undefined) [listing 1 of 2 here], the pIC50 is 6.96 in assay [1], 6.74 in assay [4] and 6.72 in assay [5].

For `N[C@@](CCc1ccc(C(=O)O)cc1)(C(=O)O)C1C[C@@H]1C(=O)O` (some centres undefined), the pIC50 in assay [1] is 6.43. Same read-out and setting: the figure for `COc1ccc(CC[C@](N)(C(=O)O)C2C[C@@H]2C(=O)O)cc1OC` (some centres undefined) is 6.34; for `N[C@@](CCc1ccc(Cl)cc1)(C(=O)O)C1C[C@@H]1C(=O)O` (some centres undefined) it is 6.39; for `N[C@@](CCc1cccc(F)c1)(C(=O)O)C1C[C@@H]1C(=O)O` (some centres undefined) it is 6.80. Consider `N[C@@](CCc1ccc(F)cc1)(C(=O)O)C1C[C@@H]1C(=O)O` (some centres undefined), for which the pIC50 in assay [1] is 7.66; in assay [4], 6.68; in assay [5], 6.74. In assay [1], `N[C@@](CCc1cccc(-c2ccccc2)c1)(C(=O)O)C1C[C@@H]1C(=O)O` (some centres undefined) gave a pIC50 of 6.29. Still for that read-out and setting: the result for `COc1ccc(CC[C@](N)(C(=O)O)C2C[C@@H]2C(=O)O)cc1` (some centres undefined) reads 5.85.

In turn, `Cc1cccc(CC[C@](N)(C(=O)O)C2C[C@@H]2C(=O)O)c1` (stereo in doubt; 104) showed a pIC50 in assay [1] of 7.05. In turn, `N[C@@](CCc1ccc(F)c(F)c1)(C(=O)O)C1C[C@@H]1C(=O)O` (some centres undefined) showed a pIC50 in assay [1] of 7.47.

`N[C@@](CCc1cccc(C(F)(F)F)c1)(C(=O)O)C1C[C@@H]1C(=O)O` (some centres undefined): the values for the pIC50 in assay [1], in assay [4] and in assay [5] were 6.85, 6.38 and 6.66, respectively. In turn, `NC(CCc1ccccc1)(C(=O)O)[C@H]1C[C@@H]1C(=O)O` (some centres undefined) showed a pIC50 in assay [1] of 6.49. With `N[C@](CC(c1ccccc1)c1ccccc1)(C(=O)O)[C@H]1C[C@@H]1C(=O)O`, the pIC50 in assay [1] is 7.46; in assay [4], 6.77; in assay [5], 6.66. In the case of `N[C@@](CCc1ccc(Br)cc1)(C(=O)O)C1C[C@@H]1C(=O)O` (some centres undefined), in assay [1], the pIC50 is 6.17.

`CCCc1cccc(CC[C@](N)(C(=O)O)C2C[C@@H]2C(=O)O)c1` (some centres undefined) gave a pIC50 in assay [1] of 6.24.

Turning to `Cc1cccc(CC[C@](N)(C(=O)O)C2C[C@@H]2C(=O)O)c1` (stereo in doubt; 180), in assay [1], the pIC50 was 7.92. In turn, `N[C@@](CCc1cc(F)cc(F)c1)(C(=O)O)C1C[C@@H]1C(=O)O` (some centres undefined) gave a pIC50 in assay [1] of 7.68. The same measure, in the same setting: the figure for `CS(=O)(=O)c1cccc(CC[C@](N)(C(=O)O)C2C[C@@H]2C(=O)O)c1` (some centres undefined) [listing 2 of 2 here] is 5.62.
